Consider 1 molecule from ChEMBL document CHEMBL2163298, “Inhibition of human topoisomerases I and II by simocyclinone D8” (J Nat Prod, 2012).

Test [1] deals with T1, DNA topoisomerase 1 (Homo sapiens) (UniProt P11387).
T1 sequence (whole entry): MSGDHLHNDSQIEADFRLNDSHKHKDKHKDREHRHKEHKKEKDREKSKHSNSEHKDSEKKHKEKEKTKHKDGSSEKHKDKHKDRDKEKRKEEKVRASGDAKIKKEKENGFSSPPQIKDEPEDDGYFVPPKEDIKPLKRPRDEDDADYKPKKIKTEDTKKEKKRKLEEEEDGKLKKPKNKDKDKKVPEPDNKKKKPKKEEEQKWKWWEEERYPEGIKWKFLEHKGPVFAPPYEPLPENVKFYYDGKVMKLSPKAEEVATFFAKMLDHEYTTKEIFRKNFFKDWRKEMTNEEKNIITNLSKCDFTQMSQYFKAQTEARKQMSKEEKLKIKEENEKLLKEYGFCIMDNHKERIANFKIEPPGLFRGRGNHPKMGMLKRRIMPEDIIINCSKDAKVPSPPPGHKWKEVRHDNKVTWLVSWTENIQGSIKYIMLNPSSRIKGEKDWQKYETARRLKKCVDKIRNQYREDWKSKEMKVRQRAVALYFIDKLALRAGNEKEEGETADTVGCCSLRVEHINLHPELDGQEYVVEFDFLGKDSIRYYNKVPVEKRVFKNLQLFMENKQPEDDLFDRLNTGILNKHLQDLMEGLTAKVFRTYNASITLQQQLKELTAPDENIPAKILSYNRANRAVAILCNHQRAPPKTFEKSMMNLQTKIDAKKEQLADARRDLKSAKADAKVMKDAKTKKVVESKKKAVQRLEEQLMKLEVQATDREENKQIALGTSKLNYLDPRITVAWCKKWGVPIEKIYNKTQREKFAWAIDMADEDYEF
Briefly: Inhibition of human topoisomerase 1-mediated plasmid DNA cleavage at 25 to 200 uM after 10 mins by agarose gel electrophoresis. In a few lines: (§1)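 Relaxed plasmid (0.3 μg) with 5 units human Topo I at 37 °C for 10 min. Buffer: pH 7.5, 1 mM MgCl2. Stopped with 1% SDS, then 25 mM EDTA and 100 μg/mL proteinase K, 37 °C 15 min. Phenol extraction, 1.2% agarose gel with ethidium bromide at 2 V/cm for 12 h. 5 μM CPT reaction as control.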

In test [2] the target is T2, Topoisomerase I (Bos taurus) (UniProt Q2HPH0).
T2 sequence (whole entry): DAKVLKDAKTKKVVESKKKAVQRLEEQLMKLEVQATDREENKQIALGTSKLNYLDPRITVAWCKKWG
Briefly: Inhibition of calf thymus topoisomerase 1-mediated relaxation of supercoiled pBR322 DNA after 15 mins by agarose gel electrophoresis. In a few lines: (§2)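 Supercoiled pBR322 (0.3 μg) relaxed by human Topo I (1 unit, 30 min; or 2 units, 15 min) or calf thymus Topo I (0.5 unit, 15 min), 37 °C. Buffer: 50 mM Tris-HCl pH 7.5, 1 mM MgCl2, 1 mM DTT, 50 μg/mL BSA. Stopped with 25 mM EDTA. Run on 1.2% agarose in TAE, ethidium-stained and quantified. IC50 taken from these gels.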

The target in test [3] is T1, DNA topoisomerase 1 (Homo sapiens). Briefly: Dissociation of human topo 1-CPT-DNA ternary complex assessed as reduction in nicked DNA formation at 160 uM after 10 mins by dilution DNA cleavage assay relative to untreated-control. Further details: scale not given: the % may be the effect or the level left. Put shortly:
(§3)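 Topo I cleavage mix (0.6 μg relaxed plasmid, 5 units human Topo I, 2.5 μM CPT), 37 °C 5 min. Then diluted 10-fold in drug-free buffer or buffer holding 2.5 μM CPT, 160 μM SD8, or both, 37 °C 10 min. SDS/EDTA/proteinase K workup. Nicked DNA normalized to the undiluted control; mean and absolute deviation of two assays.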

Test [4] shares this target. Briefly: Dissociation of human topo 1-CPT-DNA ternary complex assessed as reduction in nicked DNA formation measuring remaining ternary complex at 150 uM after 20 mins by two-step DNA cleavage assay. In a few lines: (§4)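 Topo I with 7.5 μM CPT on relaxed plasmid DNA (6-fold scaled cleavage mix: 50 mM Tris-HCl pH 7.5, 1 mM MgCl2, 1 mM DTT, BSA), 37 °C 5 min. Then 150 μM SD8 or DMSO (2% final), continued at 37 °C. Aliquots taken at set times, stopped with 1% SDS, then EDTA/proteinase K 37 °C 15 min. Nicked DNA read on ethidium agarose gels.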

The target in test [5] is DNA topoisomerase 2-alpha (Homo sapiens) (UniProt P11388). In words: Inhibition of human topoisomerase 2-mediated relaxation of supercoiled pBR322 DNA at 50 to 400 uM after 30 mins by agarose gel electrophoresis. Put shortly:
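Human Topo II (2 units) relaxed 0.3 μg supercoiled pBR322 at 37 °C for 30 min. Stopped with 25 mM EDTA, 5 min. Analyzed on agarose gels.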

For test [6], the target named is T1, DNA topoisomerase 1 (Homo sapiens). In words: Inhibition of human topoisomerase 1-mediated relaxation of supercoiled pBR322 DNA at 50 to 400 uM after 15 to 30 mins by agarose gel electrophoresis in presence of 100 mM NaCl. In a few lines:
(§5)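 Human Topo I relaxation of supercoiled pBR322 at 37 °C, run as the standard assay. Mg2+ raised up to 1 mM, NaCl up to 100 mM, or potassium glutamate up to 200 mM. Products resolved on agarose gels.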

The target is the same in test [7]. In words: Dissociation of human topo 1-CPT-DNA ternary complex assessed as reduction in nicked DNA formation at 160 uM after 10 mins by dilution DNA cleavage assay in presence of 2.5 uM CPT. Also on record: scale not given: the % may be the effect or the level left. Put shortly: as §3
Test [8] has the same target. In words: Inhibition of human topoisomerase 1-mediated plasmid DNA cleavage preincubated at 150 uM for 5 mins before addition of poison measured after 10 mins by agarose gel electrophoresis. Put shortly: (§6)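 Two-step assay at 4-fold scale: Topo I or human Topo II with 150 μM SD8, 37 °C 5 min. Aliquots then given 7.5 μM CPT (Topo I) or 7.5 μM etoposide (Topo II), 37 °C 10 min. Stopped with 1% SDS, then proteinase K (Topo I 37 °C 15 min; Topo II 50 °C 60 min). Gel readout.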

Test [9] has the same target. Briefly: Inhibition of human topoisomerase 1-mediated relaxation of supercoiled pBR322 DNA at 50 to 400 uM after 15 to 30 mins by agarose gel electrophoresis in presence of 200 mM potassium glutamate. Put shortly: as §5
In test [10] the target is DNA topoisomerase 2-alpha (Homo sapiens) (UniProt P11388). Briefly: Dissociation of human topo 2-etoposide-DNA ternary complex assessed as nicked DNA formation at 150 uM after 20 mins by two-step DNA cleavage assay. Conditions: in the assay text read “linear DNA” for “nicked DNA”. In a few lines: (§7)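 Human Topo II with 7.5 μM etoposide on relaxed plasmid DNA (50 mM Tris-HCl pH 8, 10 mM MgCl2, 10 mM DTT, 1 mM ATP, BSA; 6-fold scale), 37 °C 5 min. Then 150 μM SD8 or 2% DMSO at 37 °C. Timed aliquots stopped with 1% SDS, then EDTA/proteinase K 50 °C 60 min. Linear DNA quantified on ethidium agarose gels.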

The target of test [11] is T1, DNA topoisomerase 1 (Homo sapiens). In words: Stimulation of human topoisomerase 1-mediated plasmid DNA cleavage at 25 to 200 uM after 10 mins by agarose gel electrophoresis. Put shortly: as §1
For test [12] the target is unchanged. In words: Inhibition of human topoisomerase 1-mediated relaxation of supercoiled pBR322 DNA at 50 to 400 uM after 15 to 30 mins by agarose gel electrophoresis in presence of 1 mM magnesium. Put shortly: as §5
Test [13] has the same target. In words: Dissociation of human topo 1-CPT-DNA ternary complex assessed as reduction in nicked DNA formation at 150 uM by two-step DNA cleavage assay. Also on record: scale not given: the % may be the effect or the level left. In a few lines: as §4
The target in test [14] is DNA topoisomerase 2-alpha (Homo sapiens) (UniProt P11388). In words: Inhibition of human topoisomerase 2-mediated plasmid DNA cleavage at 25 to 200 uM after 10 mins by agarose gel electrophoresis electrophoresis. In a few lines: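 Relaxed plasmid (0.3 μg) with 5 units human Topo II and 1 mM ATP at 37 °C for 10 min. Buffer: pH 8, 10 mM MgCl2. Stopped with 1% SDS, then EDTA and proteinase K at 50 °C for 60 min. Extracted and run on ethidium agarose gels.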

Test [15] has the same target. Briefly: Dissociation of human topo 2-etoposide-DNA ternary complex assessed as reduction in […] formation at 150 uM by two-step DNA cleavage assay. In a few lines: as §7
Test [16] addresses T1, DNA topoisomerase 1 (Homo sapiens). In words: Ratio of CPT IC50 to compound IC50 for human topoisomerase 1-mediated relaxation of supercoiled pBR322 DNA.
Test [17] shares this target. In words: Inhibition of human topoisomerase 1-mediated relaxation of supercoiled pBR322 DNA at 50 to 400 uM after 15 to 30 mins by agarose gel electrophoresis. Put shortly:
as §2

The next test deals with T3, DNA topoisomerase 1 (Homo sapiens, UniProt P11387).
T3 sequence (P11387 whole entry): T1 sequence (whole entry)
Briefly: Inhibition of human topoisomerase 1-mediated relaxation of supercoiled pBR322 DNA after 15 to 30 mins by agarose gel electrophoresis. Put shortly: as §2

Test [18] concerns the target DNA topoisomerase 2-alpha (Homo sapiens) (UniProt P11388). Briefly: Inhibition of human topoisomerase 2-mediated plasmid DNA cleavage preincubated at 150 uM for 5 mins before addition of poison measured after 10 mins by agarose gel electrophoresis. Put shortly: as §6
The target of test [19] is T1, DNA topoisomerase 1 (Homo sapiens). In words: Dissociation of human topo 1-CPT-DNA ternary complex assessed as reduction in nicked DNA formation at 160 uM after 10 mins by dilution DNA cleavage assay. Further details: scale not given: the % may be the effect or the level left. Put shortly:
as §3

Calls of active or inactive are those of the source. No cut-off for these calls is given here.

The IC50 is the concentration that gives 50% inhibition.

Sequence of DNA topoisomerase 2-alpha (Homo sapiens) (P11388 whole entry): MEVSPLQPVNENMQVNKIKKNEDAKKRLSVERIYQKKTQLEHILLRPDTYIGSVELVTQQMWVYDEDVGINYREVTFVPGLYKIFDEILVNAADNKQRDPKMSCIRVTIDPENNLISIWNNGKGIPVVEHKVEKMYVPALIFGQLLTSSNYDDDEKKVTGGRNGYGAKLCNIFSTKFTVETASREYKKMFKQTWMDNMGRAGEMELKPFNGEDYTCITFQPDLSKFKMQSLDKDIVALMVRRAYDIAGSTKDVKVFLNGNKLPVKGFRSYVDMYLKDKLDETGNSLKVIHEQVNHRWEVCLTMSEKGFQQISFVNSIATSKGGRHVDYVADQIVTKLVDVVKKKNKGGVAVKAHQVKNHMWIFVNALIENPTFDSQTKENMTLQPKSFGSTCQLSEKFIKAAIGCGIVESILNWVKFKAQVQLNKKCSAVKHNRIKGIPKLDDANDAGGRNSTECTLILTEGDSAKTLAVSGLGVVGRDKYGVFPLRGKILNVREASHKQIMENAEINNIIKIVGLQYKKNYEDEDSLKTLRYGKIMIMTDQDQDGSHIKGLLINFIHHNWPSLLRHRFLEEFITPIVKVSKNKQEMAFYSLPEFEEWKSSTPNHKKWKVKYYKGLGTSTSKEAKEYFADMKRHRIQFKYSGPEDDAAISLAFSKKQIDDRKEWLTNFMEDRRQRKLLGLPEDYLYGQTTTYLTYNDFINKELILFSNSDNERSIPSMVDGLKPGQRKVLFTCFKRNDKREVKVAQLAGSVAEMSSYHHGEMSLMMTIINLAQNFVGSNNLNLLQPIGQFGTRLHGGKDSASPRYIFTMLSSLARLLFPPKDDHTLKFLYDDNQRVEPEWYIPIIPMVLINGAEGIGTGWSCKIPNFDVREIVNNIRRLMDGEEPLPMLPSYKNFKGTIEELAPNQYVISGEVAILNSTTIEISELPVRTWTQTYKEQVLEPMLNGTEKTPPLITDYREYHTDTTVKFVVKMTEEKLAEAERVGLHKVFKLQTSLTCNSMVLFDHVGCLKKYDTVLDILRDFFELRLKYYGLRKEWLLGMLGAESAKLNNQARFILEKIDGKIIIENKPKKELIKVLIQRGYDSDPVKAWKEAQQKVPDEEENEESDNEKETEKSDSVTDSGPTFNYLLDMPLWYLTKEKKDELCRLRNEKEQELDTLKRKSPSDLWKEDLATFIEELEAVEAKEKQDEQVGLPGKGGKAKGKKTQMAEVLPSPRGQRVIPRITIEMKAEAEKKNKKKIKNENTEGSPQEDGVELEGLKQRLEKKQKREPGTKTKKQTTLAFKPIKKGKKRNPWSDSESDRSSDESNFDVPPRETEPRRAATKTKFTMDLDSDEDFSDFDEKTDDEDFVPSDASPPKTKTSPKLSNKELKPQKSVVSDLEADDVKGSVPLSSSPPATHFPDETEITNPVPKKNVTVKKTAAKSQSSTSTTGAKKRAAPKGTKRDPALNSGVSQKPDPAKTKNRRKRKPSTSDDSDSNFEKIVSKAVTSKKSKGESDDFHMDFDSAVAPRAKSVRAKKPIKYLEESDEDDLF

As for `CC(=O)O[C@@H]1[C@@H](C)O[C@@H](c2ccc3c(c2O)[C@@H](O)[C@]24O[C@@]2(C3=O)[C@@]2(O)C(=O)C=C(C)C[C@@]2(O)C[C@@H]4O)C[C@H]1OC(=O)/C=C/C=C/C=C/C=C/C(=O)Nc1c(O)c2ccc(O)c(Cl)c2oc1=O` [SIMOCYCLINONE D8], the inhibition result in test [1], in [2], in test [5], in test [6], in [8] and in test [9] was “Active” in each case. In addition, the inhibition entry in [12], in [14], in [17] and in [18] was “Active” in each case. Besides, the Activity amounted to 20% in [3]; 53% in [4]; 46% in [7]; 107% in [10]; 40% in test [13]; 55% in [19]. In addition, the result in test [11] and in [15] was inactive. Besides, in test [16], the Ratio IC50 stood at 0.5. On DNA topoisomerase 1, this molecule returned a half-maximal inhibitory concentration (IC50) of 60 µM.
